Test results as given in ChEMBL document CHEMBL1141882, “Synthesis and biological testing of purine derivatives as potential ATP-competitive kinase inhibitors” (J Med Chem, 2005).

Tests used:
[1] = biological target: Mitogen-activated protein kinase 10 (Rattus norvegicus) (UniProt P49187); assay: Inhibition of rat c-Jun N-terminal kinase-3 at 30 uM
Procedure, shortened: (§1)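 Kinase activity assayed with ATP at 100 µM, deliberately higher than usual assay ATP levels because the inhibitors are assumed ATP-competitive. Results are reported as percent inhibition of each kinase.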

[2] = biological target: RAC-alpha serine/threonine-protein kinase (Homo sapiens) (UniProt P31749); assay: Inhibition of human Protein kinase B alpha at 30 uM; procedure, shortened: as §1
RAC-alpha serine/threonine-protein kinase (Homo sapiens), sequence (P31749 whole entry): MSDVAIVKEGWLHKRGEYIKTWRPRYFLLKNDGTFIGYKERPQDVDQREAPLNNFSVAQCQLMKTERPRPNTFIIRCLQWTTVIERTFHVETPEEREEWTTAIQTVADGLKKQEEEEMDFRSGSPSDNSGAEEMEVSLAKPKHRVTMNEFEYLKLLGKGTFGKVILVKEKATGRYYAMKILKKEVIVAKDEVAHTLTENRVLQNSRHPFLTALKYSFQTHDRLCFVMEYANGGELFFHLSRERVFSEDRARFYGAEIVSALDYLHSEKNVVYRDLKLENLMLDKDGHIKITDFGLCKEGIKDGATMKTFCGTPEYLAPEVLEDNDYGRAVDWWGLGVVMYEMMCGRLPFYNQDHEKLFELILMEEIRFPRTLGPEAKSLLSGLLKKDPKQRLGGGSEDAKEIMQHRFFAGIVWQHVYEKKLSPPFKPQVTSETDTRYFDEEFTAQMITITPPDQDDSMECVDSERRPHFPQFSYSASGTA

[3] = biological target: Mitogen-activated protein kinase 14 (Homo sapiens) (UniProt Q16539); assay: Inhibition of human stress-activated protein kinase-2 alpha (p38 MAP-kinase) at 30 uM; procedure, shortened: as §1
Mitogen-activated protein kinase 14 (Homo sapiens), sequence (Q16539 whole entry): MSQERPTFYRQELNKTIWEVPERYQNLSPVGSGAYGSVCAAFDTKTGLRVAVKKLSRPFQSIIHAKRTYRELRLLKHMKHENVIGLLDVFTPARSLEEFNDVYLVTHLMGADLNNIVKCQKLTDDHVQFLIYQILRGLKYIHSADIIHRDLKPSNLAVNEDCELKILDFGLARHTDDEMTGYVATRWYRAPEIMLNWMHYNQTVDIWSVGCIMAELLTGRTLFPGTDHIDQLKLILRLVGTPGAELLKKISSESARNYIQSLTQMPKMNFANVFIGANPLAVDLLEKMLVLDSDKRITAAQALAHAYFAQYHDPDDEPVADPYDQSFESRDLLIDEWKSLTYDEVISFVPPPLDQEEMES

[4] = biological target: Dual specificity mitogen-activated protein kinase kinase 1 (Homo sapiens) (UniProt Q02750); assay: Inhibition of human Mitogen activated protein kinase kinase 1 (MEK1) at 30 uM; procedure, shortened: as §1
Dual specificity mitogen-activated protein kinase kinase 1 (Homo sapiens), sequence (Q02750 whole entry): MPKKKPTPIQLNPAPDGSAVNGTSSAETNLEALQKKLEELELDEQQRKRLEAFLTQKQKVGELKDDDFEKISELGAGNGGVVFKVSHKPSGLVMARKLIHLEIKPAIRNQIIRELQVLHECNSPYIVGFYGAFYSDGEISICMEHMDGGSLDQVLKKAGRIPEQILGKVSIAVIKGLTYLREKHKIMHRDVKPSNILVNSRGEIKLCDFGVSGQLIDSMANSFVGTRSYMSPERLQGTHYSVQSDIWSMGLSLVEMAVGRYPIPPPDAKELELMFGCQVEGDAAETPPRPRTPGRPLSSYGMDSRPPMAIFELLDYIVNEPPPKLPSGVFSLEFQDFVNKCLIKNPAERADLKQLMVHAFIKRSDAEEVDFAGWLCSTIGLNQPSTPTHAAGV

[5] = biological target: Protein kinase C alpha type (Homo sapiens) (UniProt P17252); assay: Inhibition of human Protein kinase C alpha; design: concentration or dose not given beside the values; conditions: concentration not given here
[6] = biological target: cAMP-dependent protein kinase (PKA) (Homo sapiens) (UniProt P22694+P17612+P22612); assay: Inhibition of human cAMP-dependent protein kinase (PKA); format: protein assay; design: concentration or dose not given beside the values; conditions: concentration not given here
[7] = biological target: Ca2+/calmodulin-dependent protein kinase II (CaM kinase II) (Rattus norvegicus) (UniProt P11275+P08413+P15791+P11730); assay: Inhibition of rat Calcium/calmodulin-dependent protein kinase type II at 30 uM; format: protein assay; procedure, shortened: as §1
[8] = biological target: Glycogen synthase kinase-3 beta (Homo sapiens) (UniProt P49841); assay: Inhibition of human Glycogen synthase kinase-3 beta at 30 uM; procedure, shortened: as §1
Glycogen synthase kinase-3 beta (Homo sapiens), sequence (P49841 whole entry, looked up): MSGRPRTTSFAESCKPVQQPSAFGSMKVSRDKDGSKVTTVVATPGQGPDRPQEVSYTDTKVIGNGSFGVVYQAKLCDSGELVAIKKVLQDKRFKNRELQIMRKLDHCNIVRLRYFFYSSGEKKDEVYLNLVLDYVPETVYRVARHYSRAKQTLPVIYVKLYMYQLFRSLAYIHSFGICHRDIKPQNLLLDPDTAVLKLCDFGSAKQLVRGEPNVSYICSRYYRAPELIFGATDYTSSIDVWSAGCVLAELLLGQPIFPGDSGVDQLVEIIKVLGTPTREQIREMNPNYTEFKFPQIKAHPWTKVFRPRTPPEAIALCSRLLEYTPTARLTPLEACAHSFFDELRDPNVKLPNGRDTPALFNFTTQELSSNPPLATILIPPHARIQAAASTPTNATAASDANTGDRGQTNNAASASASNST

[9] = biological target: Mitogen-activated protein kinase 8 (Homo sapiens) (UniProt P45983); assay: Inhibition of human c-Jun N-terminal kinase-1 alpha-1 at 30 uM; procedure, shortened: as §1
Mitogen-activated protein kinase 8 (Homo sapiens), sequence (P45983 whole entry): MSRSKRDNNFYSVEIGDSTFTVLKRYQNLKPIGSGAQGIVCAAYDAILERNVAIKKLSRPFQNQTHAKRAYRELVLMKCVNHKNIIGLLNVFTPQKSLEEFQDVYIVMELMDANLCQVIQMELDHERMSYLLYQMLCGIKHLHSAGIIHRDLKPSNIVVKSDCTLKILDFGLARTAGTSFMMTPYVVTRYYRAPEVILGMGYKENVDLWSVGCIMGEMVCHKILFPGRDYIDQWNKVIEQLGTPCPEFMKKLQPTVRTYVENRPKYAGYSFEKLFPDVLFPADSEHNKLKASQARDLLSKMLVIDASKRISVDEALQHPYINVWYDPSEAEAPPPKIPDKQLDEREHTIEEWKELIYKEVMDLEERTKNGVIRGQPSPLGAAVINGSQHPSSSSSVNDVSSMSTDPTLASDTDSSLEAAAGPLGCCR

[10] = biological target: Mitogen-activated protein kinase 9 (Homo sapiens) (UniProt P45984); assay: Inhibition of human c-Jun N-terminal kinase-2 alpha-2 at 30 uM; procedure, shortened: as §1
Mitogen-activated protein kinase 9 (Homo sapiens), sequence (P45984 whole entry, looked up): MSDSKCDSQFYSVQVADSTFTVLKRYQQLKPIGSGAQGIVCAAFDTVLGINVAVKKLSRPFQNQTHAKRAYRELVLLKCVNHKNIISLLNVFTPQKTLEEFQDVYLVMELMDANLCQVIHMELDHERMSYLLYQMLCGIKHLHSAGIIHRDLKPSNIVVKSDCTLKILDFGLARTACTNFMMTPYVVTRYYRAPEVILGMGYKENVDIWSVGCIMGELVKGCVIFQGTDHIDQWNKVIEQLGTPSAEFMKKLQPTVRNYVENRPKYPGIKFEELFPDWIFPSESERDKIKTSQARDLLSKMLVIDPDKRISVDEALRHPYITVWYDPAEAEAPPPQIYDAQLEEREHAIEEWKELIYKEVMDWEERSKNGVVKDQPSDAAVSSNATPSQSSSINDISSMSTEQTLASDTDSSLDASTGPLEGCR

[11] = biological target: Mitogen-activated protein kinase 1 (Homo sapiens) (UniProt P28482); assay: Inhibition of human Mitogen-activated protein kinase 2 at 30 uM; procedure, shortened: as §1
Target sequence in this assay (P28482 whole entry): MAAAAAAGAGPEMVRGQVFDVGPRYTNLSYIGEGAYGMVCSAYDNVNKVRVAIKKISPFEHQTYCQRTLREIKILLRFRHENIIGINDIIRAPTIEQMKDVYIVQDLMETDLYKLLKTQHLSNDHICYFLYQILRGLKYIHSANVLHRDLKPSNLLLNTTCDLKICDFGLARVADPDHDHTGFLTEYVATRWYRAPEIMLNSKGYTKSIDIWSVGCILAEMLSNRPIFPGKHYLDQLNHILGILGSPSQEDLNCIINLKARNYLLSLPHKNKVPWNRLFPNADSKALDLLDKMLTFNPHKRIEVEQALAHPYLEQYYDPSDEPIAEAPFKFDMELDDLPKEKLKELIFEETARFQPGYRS

[12] = biological target: Tyrosine-protein kinase Lck (Homo sapiens) (UniProt P06239); assay: Inhibition of human lymphocyte protein tyrosine kinase Lck at 30 uM; procedure, shortened: as §1
[13] = biological target: RAF proto-oncogene serine/threonine-protein kinase (Homo sapiens) (UniProt P04049); assay: Inhibition of human RAF proto-oncogene serine/threonine-protein kinase at 30 uM; procedure, shortened: as §1
RAF proto-oncogene serine/threonine-protein kinase (Homo sapiens), sequence (P04049 whole entry): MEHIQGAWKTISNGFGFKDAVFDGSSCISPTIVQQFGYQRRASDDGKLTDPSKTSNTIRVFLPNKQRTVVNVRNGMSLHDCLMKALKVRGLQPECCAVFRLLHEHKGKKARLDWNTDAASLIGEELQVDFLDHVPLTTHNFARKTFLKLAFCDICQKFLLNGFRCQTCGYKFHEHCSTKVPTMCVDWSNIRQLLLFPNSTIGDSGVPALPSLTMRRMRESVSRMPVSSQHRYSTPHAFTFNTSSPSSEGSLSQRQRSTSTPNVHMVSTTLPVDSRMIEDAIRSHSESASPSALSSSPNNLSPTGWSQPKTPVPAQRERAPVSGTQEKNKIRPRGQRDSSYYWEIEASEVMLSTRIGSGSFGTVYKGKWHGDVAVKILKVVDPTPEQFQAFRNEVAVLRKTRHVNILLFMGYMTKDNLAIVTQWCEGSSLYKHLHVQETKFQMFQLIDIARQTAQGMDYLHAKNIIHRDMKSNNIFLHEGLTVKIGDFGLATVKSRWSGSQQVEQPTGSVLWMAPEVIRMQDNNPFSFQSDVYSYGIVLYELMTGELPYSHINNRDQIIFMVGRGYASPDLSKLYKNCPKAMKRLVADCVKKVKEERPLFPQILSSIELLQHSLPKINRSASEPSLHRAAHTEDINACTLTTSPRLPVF

[14] = biological target: Rho-associated protein kinase 2 (Homo sapiens) (UniProt O75116); assay: Inhibition of human Rho-dependent protein kinase-II at 30 uM
[15] = biological target: Mitogen-activated protein kinase 1 (Homo sapiens) (UniProt P28482); assay: Inhibition of human Mitogen-activated protein kinase 1 at 30 uM

Mitogen-activated protein kinase 10 (Rattus norvegicus), sequence (P49187 whole entry): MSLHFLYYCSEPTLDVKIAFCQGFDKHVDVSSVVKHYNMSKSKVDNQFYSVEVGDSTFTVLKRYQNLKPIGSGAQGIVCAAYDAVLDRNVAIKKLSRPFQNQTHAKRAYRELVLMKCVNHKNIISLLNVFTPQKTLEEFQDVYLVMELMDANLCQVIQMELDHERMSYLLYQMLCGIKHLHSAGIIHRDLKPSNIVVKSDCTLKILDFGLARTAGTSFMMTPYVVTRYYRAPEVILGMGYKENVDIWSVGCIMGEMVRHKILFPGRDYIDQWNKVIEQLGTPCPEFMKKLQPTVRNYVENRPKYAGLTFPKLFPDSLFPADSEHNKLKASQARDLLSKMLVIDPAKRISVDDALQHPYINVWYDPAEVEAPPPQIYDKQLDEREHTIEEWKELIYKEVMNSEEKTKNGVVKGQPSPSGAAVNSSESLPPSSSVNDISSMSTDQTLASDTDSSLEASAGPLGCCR

| Compound | inhibition [1] | inhibition [2] | inhibition [3] | inhibition [4] | inhibition [5] | inhibition [6] | inhibition [7] | inhibition [8] | inhibition [9] | inhibition [10] | inhibition [11] | inhibition [12] | inhibition [13] | inhibition [14] | inhibition [15] |
| --- | --- | --- | --- | --- | --- | --- | --- | --- | --- | --- | --- | --- | --- | --- | --- |
| c1ccc(Nc2ncnc3[nH]cnc23)cc1 | 11% | 14% | 34% | 19% | 6% | 32% | 0% | 13% | 0% | 0% | 33% | 39% | 19% | 48% | 22% |
| Cn1cnc2c(Sc3ccccc3)ncnc21 | 7% | 0% | 17% | 3% | 13% | 0% | 8% | 3% | 3% | 6% | 12% | 6% | 10% | 6% | – |
| CSc1ccc(-c2nc3c(Sc4ccc(F)cc4)ncnc3n2C)cc1 | 3% | 0% | 15% | 4% | 0% | 0% | 7% | 5% | 3% | 5% | 0% | 1% | 1% | 0% | – |
| Clc1ncnc2ncn(Cc3ccccc3)c12 | 11% | 0% | 7% | 0% | 12% | 0% | 0% | 9% | 0% | 1% | 1% | 0% | 12% | 6% | – |
| Nc1ncnc2c1ncn2Cc1ccc(F)cc1 | 9% | 0% | 8% | 7% | 16% | 0% | 9% | 5% | 0% | 0% | 0% | 22% | 16% | 0% | – |
| c1ccc(Cn2cnc3c(Sc4ccccc4)ncnc32)cc1 | 0% | 1% | 64% | 6% | 0% | 0% | 3% | 1% | 0% | 0% | 0% | 0% | 0% | 1% | – |
| c1ccc(-[n+]2c[nH]c3ncncc32)cc1 | 3% | 0% | 0% | 0% | 4% | 0% | 0% | 4% | 0% | 0% | 0% | 2% | 0% | 0% | – |
| c1ccc(Sc2[nH]cnc3nccc2-3)cc1 | 0% | 0% | 56% | 41% | 23% | 0% | 6% | 11% | 0% | 0% | 4% | 56% | 22% | 36% | – |
| Fc1ccc(-[n+]2c[nH]c3ncncc32)cc1 | 4% | 0% | 0% | 0% | 2% | 0% | 0% | 0% | 1% | 0% | 0% | 9% | 0% | 2% | – |
